This note sets out measurements from ChEMBL document CHEMBL1134763, “Oxidation of N(omega)-hydroxyarginine analogues by NO-synthase: the simple, non amino acid N-butyl N'-hydroxyguanidine is almost as efficient an NO precursor as N(omega)-hydroxyarginine” (J Med Chem, 2001).

Type in all cases: functional
Data set [1] addresses T1, Nitric oxide synthase 3 (Homo sapiens) (UniProt P29474).
T1 sequence (whole entry): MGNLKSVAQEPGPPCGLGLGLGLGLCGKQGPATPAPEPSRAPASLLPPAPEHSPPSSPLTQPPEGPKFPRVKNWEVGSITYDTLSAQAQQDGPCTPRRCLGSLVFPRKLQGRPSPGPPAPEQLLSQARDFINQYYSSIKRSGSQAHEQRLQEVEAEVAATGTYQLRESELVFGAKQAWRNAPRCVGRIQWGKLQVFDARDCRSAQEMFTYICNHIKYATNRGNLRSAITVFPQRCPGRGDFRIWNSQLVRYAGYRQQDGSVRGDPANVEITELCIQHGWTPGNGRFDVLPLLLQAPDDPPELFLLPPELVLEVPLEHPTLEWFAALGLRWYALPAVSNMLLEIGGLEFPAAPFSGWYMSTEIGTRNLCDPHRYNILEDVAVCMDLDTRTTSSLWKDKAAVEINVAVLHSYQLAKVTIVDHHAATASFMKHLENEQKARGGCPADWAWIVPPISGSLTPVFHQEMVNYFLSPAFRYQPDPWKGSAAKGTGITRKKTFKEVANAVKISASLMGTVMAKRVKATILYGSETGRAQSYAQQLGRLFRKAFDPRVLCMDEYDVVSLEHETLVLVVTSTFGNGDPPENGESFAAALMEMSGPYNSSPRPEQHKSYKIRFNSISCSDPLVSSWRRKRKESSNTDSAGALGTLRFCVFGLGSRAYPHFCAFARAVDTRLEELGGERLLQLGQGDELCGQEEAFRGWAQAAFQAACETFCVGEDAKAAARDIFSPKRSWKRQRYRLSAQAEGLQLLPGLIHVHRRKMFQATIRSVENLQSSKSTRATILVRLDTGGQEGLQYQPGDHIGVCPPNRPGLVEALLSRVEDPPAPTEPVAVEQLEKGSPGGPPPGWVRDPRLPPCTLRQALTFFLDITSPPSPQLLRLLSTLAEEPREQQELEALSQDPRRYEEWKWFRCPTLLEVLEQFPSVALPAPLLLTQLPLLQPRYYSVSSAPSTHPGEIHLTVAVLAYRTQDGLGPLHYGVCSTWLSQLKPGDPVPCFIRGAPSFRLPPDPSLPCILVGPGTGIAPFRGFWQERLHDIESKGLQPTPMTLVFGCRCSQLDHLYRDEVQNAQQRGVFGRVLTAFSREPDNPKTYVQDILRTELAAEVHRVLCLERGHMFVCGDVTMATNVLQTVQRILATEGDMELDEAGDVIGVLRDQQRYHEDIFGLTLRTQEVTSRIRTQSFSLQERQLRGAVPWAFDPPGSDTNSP
In words: Formation of Nitric Oxide by Nitric Oxide synthase III(% relative to NOHA). In outline:
(§1)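 Purified recombinant NOS (5–50 nM) at 37 °C in 50 mM HEPES pH 7.4 with 1 mM test compound, 1 mM NADPH, 100 μM BH4, 100 U/mL SOD, 100 U/mL catalase, 12–15 μM oxyhemoglobin and 5 mM DTT. NOS I and NOS III runs also contained 1 mM CaCl2 and 10 μg/mL calmodulin. NO was read spectrophotometrically as oxyhemoglobin-to-methemoglobin conversion. Initial rates are given as % of the NOHA rate.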

In data set [2] the target is T2, Nitric oxide synthase, inducible (Mus musculus) (UniProt P29477).
T2 sequence (whole entry): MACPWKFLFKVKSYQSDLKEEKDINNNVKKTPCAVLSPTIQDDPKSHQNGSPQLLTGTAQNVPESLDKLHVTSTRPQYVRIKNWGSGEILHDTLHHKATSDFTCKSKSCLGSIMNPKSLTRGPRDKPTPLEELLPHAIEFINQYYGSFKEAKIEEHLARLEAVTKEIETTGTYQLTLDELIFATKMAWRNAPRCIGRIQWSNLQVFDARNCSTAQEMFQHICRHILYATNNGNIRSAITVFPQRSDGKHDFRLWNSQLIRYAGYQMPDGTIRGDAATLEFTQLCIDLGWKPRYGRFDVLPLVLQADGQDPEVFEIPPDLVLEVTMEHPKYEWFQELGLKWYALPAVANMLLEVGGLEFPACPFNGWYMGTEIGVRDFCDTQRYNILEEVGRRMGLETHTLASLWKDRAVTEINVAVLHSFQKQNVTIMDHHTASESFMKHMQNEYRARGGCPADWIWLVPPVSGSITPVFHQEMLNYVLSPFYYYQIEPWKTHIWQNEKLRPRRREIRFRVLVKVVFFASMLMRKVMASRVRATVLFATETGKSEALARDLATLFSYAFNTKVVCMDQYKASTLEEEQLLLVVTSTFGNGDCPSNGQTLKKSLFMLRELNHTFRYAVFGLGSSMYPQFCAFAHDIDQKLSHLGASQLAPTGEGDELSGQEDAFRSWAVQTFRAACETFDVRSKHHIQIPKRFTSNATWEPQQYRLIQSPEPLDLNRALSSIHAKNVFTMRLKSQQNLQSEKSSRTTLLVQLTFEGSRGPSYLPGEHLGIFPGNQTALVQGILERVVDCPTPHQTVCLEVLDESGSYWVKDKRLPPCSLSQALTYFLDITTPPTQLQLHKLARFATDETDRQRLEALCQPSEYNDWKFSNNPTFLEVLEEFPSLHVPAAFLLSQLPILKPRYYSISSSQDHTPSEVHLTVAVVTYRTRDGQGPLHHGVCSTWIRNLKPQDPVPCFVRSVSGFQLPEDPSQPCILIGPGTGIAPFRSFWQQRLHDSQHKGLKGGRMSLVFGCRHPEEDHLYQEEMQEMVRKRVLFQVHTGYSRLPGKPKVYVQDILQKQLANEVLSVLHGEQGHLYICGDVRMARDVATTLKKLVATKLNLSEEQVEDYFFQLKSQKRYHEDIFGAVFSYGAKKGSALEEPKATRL
In words: Formation of Nitric Oxide by Nitric Oxide synthase II(% relative to NOHA). In outline: as §1

The target in data set [3] is Nitric oxide synthase 1 (Homo sapiens) (UniProt P29475). In words: Formation of Nitric Oxide by Nitric Oxide synthase I(% relative to NOHA). The method, boiled down:
as §1

For data set [4], the target named is T2, Nitric oxide synthase, inducible (Mus musculus). In words: (§2) Compound was evaluated for the kinetic constants for Nitric Oxide formation from oxidation by NOS II. In outline: (§3)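 Recombinant purified NOS II was run in the hemoglobin assay at 37 °C in 50 mM HEPES pH 7.4 with NADPH, BH4, SOD, catalase and DTT, over varying substrate concentrations. Initial NO-formation rates gave saturation kinetics. Km (μM) and kcat (min⁻¹) were derived from Lineweaver-Burk plots, and kcat/Km is expressed in μM⁻¹ min⁻¹.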

The nature of data set [5]: Ratio between Km (uM) and Kcat (1/min) was determined. In outline: as §3
Substrate in data set [6]: CCCCN/C(N)=N/O
Described as §2. The method, boiled down: as §3

Substrate in data set [7]: N=C(NO)Nc1ccc(Cl)cc1
Described as §2. The method, boiled down: as §3

Substrate in data set [8]: N/C(=N/CCCCC(N)C(=O)O)NO
The data set is described as §2. The method, boiled down: as §3

Substrate in data set [9]: CCCCC/N=C(/N)NO
The data set is described as §2. In outline: as §3

Substrate in data set [10]: N/C(=N/CCCC(N)C(=O)O)NO
Described as §2. The method, boiled down: as §3

Nitric oxide synthase 1 (Homo sapiens), sequence (P29475 whole entry): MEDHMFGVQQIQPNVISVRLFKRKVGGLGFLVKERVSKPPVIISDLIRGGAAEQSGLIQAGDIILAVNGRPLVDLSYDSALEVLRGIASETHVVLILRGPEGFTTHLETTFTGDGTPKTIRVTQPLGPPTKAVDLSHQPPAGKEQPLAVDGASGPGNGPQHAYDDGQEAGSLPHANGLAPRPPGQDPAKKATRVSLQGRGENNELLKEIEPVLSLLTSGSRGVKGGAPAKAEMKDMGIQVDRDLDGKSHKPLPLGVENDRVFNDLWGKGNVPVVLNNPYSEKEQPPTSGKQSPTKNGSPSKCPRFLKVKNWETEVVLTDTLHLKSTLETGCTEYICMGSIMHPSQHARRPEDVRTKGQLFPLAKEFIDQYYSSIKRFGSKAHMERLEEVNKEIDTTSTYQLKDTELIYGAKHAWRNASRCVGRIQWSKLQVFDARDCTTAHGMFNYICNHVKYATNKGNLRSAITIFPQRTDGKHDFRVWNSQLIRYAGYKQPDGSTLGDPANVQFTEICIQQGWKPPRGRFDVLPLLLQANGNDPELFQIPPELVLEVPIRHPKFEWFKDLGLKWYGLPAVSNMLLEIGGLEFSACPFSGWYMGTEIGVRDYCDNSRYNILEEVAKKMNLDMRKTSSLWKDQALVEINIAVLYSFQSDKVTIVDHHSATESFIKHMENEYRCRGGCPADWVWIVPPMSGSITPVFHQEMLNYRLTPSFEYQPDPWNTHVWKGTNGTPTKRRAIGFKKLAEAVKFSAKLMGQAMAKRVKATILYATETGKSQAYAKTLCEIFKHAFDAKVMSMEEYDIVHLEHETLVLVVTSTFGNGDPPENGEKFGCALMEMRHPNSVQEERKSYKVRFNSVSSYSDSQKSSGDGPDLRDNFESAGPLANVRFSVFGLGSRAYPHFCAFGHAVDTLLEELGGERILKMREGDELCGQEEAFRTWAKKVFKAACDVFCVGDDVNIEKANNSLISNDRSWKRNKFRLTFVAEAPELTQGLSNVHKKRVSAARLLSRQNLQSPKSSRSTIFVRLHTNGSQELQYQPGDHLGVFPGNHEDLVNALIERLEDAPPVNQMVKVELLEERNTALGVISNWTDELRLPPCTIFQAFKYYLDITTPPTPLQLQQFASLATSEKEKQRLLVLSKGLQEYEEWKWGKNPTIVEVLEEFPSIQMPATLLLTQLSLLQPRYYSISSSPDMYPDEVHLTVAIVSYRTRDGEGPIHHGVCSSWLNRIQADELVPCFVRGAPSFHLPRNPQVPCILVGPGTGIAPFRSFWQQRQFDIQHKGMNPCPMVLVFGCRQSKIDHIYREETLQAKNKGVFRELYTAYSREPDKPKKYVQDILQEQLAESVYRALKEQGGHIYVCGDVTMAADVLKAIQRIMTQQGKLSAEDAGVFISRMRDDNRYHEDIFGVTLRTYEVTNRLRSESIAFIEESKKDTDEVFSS

As for `N/C(=N/CCCCC(=O)O)NO`, the Initial rates in [1] is 2; in data set [2] it was 1; in data set [3], below 0.5.

On to `NC(=NCCCC(=O)O)NO`, for which the Initial rates in data set [1], in [2] and in data set [3] was below 0.5 throughout.

Consider `CCCCCC/N=C(/N)NO`, for which the Initial rates was below 0.5 in [1], 1 in [2] and 2 in data set [3].

With `N/C(=N/CCCC(N)C(=O)O)NO` (stereo unspecified), the k cat in data set [4] was determined as 480 min⁻¹. The Initial rates in [1], in [2] and in data set [3] was 100 throughout. The k cat/Km in data set [5] came to 12 µM⁻¹ min⁻¹.

Consider `CCC/N=C(/N)NO`, for which the Initial rates in data set [1] was 41; in data set [2] it was 15; in data set [3] it was 36.

In data set [4], `N/C(=N/CCCCC(N)C(=O)O)NO` (stereo unspecified) returned a k cat of 410 min⁻¹. In addition, the Initial rates in data set [1] was determined as 70; in [2], 55; in data set [3], 82. For the same molecule, the k cat/Km in data set [5] is 2.8 µM⁻¹ min⁻¹.

In data set [4], `CCCCC/N=C(/N)NO` returned a k cat of 280 min⁻¹. Besides, the Initial rates in data set [1] was below 0.5; in [2], 25; in data set [3], 34. Besides, the k cat/Km in data set [5] was 0.9 µM⁻¹ min⁻¹.

For `NCCCN/C(N)=N/O`, the Initial rates in [1], in data set [2] and in data set [3] was below 0.5 throughout.

As for `N/C(=N/CC(N)C(=O)O)NO` (stereo unspecified), the Initial rates in data set [1], in data set [2] and in data set [3] was below 0.5 throughout.

As for `N=C(NO)Nc1ccc(Cl)cc1`, the k cat in [4] worked out at 100 min⁻¹. Moreover, the k cat/Km in data set [5] was 0.2 µM⁻¹ min⁻¹.

Take `NC(=NCCC(N)C(=O)O)NO` (stereo unspecified): the Initial rates in data set [1], in data set [2] and in data set [3] was below 0.5 each time.

`CCCCN/C(N)=N/O` registered a k cat in data set [4] of 320 min⁻¹. The Initial rates was found to be 41 in [1], 68 in data set [2] and 65 in data set [3]. In addition, in data set [5], the k cat/Km was determined as 5.8 µM⁻¹ min⁻¹.

As for `NCCCC/N=C(/N)NO`, the Initial rates in data set [1] is below 0.5; in data set [2] it was 8; in data set [3] it was 2.

B1: Nitric oxide synthase, inducible (Mus musculus), P29477 (protein)
chain: MACPWKFLFKVKSYQSDLKEEKDINNNVKKTPCAVLSPTIQDDPKSHQNGSPQLLTGTAQNVPESLDKLHVTSTRPQYVRIKNWGSGEILHDTLHHKATSDFTCKSKSCLGSIMNPKSLTRGPRDKPTPLEELLPHAIEFINQYYGSFKEAKIEEHLARLEAVTKEIETTGTYQLTLDELIFATKMAWRNAPRCIGRIQWSNLQVFDARNCSTAQEMFQHICRHILYATNNGNIRSAITVFPQRSDGKHDFRLWNSQLIRYAGYQMPDGTIRGDAATLEFTQLCIDLGWKPRYGRFDVLPLVLQADGQDPEVFEIPPDLVLEVTMEHPKYEWFQELGLKWYALPAVANMLLEVGGLEFPACPFNGWYMGTEIGVRDFCDTQRYNILEEVGRRMGLETHTLASLWKDRAVTEINVAVLHSFQKQNVTIMDHHTASESFMKHMQNEYRARGGCPADWIWLVPPVSGSITPVFHQEMLNYVLSPFYYYQIEPWKTHIWQNEKLRPRRREIRFRVLVKVVFFASMLMRKVMASRVRATVLFATETGKSEALARDLATLFSYAFNTKVVCMDQYKASTLEEEQLLLVVTSTFGNGDCPSNGQTLKKSLFMLRELNHTFRYAVFGLGSSMYPQFCAFAHDIDQKLSHLGASQLAPTGEGDELSGQEDAFRSWAVQTFRAACETFDVRSKHHIQIPKRFTSNATWEPQQYRLIQSPEPLDLNRALSSIHAKNVFTMRLKSQQNLQSEKSSRTTLLVQLTFEGSRGPSYLPGEHLGIFPGNQTALVQGILERVVDCPTPHQTVCLEVLDESGSYWVKDKRLPPCSLSQALTYFLDITTPPTQLQLHKLARFATDETDRQRLEALCQPSEYNDWKFSNNPTFLEVLEEFPSLHVPAAFLLSQLPILKPRYYSISSSQDHTPSEVHLTVAVVTYRTRDGQGPLHHGVCSTWIRNLKPQDPVPCFVRSVSGFQLPEDPSQPCILIGPGTGIAPFRSFWQQRLHDSQHKGLKGGRMSLVFGCRHPEEDHLYQEEMQEMVRKRVLFQVHTGYSRLPGKPKVYVQDILQKQLANEVLSVLHGEQGHLYICGDVRMARDVATTLKKLVATKLNLSEEQVEDYFFQLKSQKRYHEDIFGAVFSYGAKKGSALEEPKATRL
What is called Km is the substrate concentration at which the rate is half of its maximum. On to B1, for which the Km in data set [6] came to 55 µM; in data set [7], 500 µM; in data set [8], 146 µM; in [9] it was 310 µM; in [10], 40 µM.
